Data on eight molecules can be found in ChEMBL document CHEMBL3286372, “Design, synthesis and structure-activity relationship of novel semi-synthetic flavonoids as antiproliferative agents” (2014).

A short description of assay [1]: Growth inhibition of human PC549 cells after 48 hrs by coulter counting analysis. Format: functional. A digest of the protocol: (§1)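 Five-dose NCI-60 follow-up, 0.01–100 µM, made from DMSO stock in buffered saline (final DMSO <1%), in duplicate wells. Cells in RPMI 1640 with 10% FBS at 6×10^4 cells/ml, 37 °C, 5% CO2, 48 h. Cells diluted tenfold in saline, Coulter-counted and corrected for dilution. GI50, TGI and LC50 taken from log concentration–percent growth curves.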

Assay [2] is described as follows: Growth inhibition of human […] cells after 48 hrs by coulter counting analysis. The format is functional. A digest of the protocol: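 NCI five-dose screen at 0.01-100 µM, diluted from DMSO stocks in buffered saline (final DMSO <1%). Cells at 6×10^4 cells/ml in RPMI 1640 with 10% FBS, in duplicate wells, at 37 °C under 5% CO2 for 48 h. Cells diluted tenfold in saline and Coulter-counted. GI50, TGI and LC50 taken from log concentration-growth inhibition curves.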

Assay [3] deals with SR. Nature of the assay: Growth inhibition of human SR cells after 48 hrs by coulter counting analysis. Format: functional. A digest of the protocol: as §1
The subject of assay [4] is SR. Nature of the assay: Growth inhibition of human SR cells at 10 uM after 48 hrs by sulforhodamine B assay relative to control. Format: functional. The note with it: read-out: GI. A digest of the protocol:
(§2)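 NCI-60 primary screen at a single 10 µM dose. Continuous 48 h exposure, with growth or viability estimated by sulforhodamine B protein staining. Reported as percent growth inhibition of treated cells relative to untreated growth.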

The nature of assay [5]: Growth inhibition of human MOLT4 cells at 10 uM after 48 hrs by sulforhodamine B assay relative to control. The format is functional. The conditions noted are these: MOLT-4, 48 h, read-out: GI. In short, it runs like this:
as §2

The subject of a further assay is SNB-75. Nature of the assay: Growth inhibition of human SNB75 cells at 10 uM after 48 hrs by sulforhodamine B assay relative to control. Format: functional. The note with it: SNB-75, 48 h, read-out: GI. In short, it runs like this: as §2
A further assay has as its system MDA-MB-435. Nature of the assay: Growth inhibition of human MDA-MB-435 cells at 10 uM after 48 hrs by sulforhodamine B assay relative to control. Format: functional. The conditions noted are these: MDA-MB-435, 48 h, read-out: GI. In short, it runs like this:
(§3)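 NCI-60 primary screen at a single dose of 10 µM with 48 h continuous exposure. Growth or viability read by sulforhodamine B protein staining and expressed as percent growth inhibition versus untreated cells.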

A further assay has as its system RPMI-8226. Nature of the assay: Growth inhibition of human RPMI8226 cells at 10 uM after 48 hrs by sulforhodamine B assay relative to control. The format is functional. The conditions noted are these: RPMI-8226, 48 h, read-out: GI. A digest of the protocol:
as §2

For another assay, the system named is HCT-116. Description: Growth inhibition of human HCT116 cells at 10 uM after 48 hrs by sulforhodamine B assay relative to control. The conditions noted are these: HCT-116, 48 h, read-out: GI. Format: functional. In short, it runs like this:
as §3

Another assay concerns KM12. Nature of the assay: Growth inhibition of human KM12 cells at 10 uM after 48 hrs by sulforhodamine B assay relative to control. Format: functional. The note with it: KM12, 48 h, read-out: GI. A digest of the protocol:
as §3

Another assay relates to NCI-H460. Nature of the assay: Growth inhibition of human NCI-H460 cells at 10 uM after 48 hrs by sulforhodamine B assay relative to control. The format is functional. The conditions noted are these: NCI-H460, 48 h, read-out: GI. In short, it runs like this: as §2
A further assay relates to MDA-MB-468. Description: Growth inhibition of human MDA-MB-468 cells at 10 uM after 48 hrs by sulforhodamine B assay relative to control. The format is functional. The note with it: MDA-MB-468, 48 h, read-out: GI. In short, it runs like this:
as §2

The test system of another assay is HL-60(TB). Nature of the assay: Growth inhibition of human HL-60(TB) cells at 10 uM after 48 hrs by sulforhodamine B assay relative to control. The format is functional. The conditions noted are these: HL-60, 48 h, read-out: GI. In short, it runs like this:
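Single-dose primary screen at 10 µM across the NCI 60 panel, 48 h continuous exposure. Growth estimated by sulforhodamine B protein staining and reported as percentage growth inhibition relative to untreated control.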

Assay [6] has as its system Mus musculus. Description: Decrease in cyclin D1 level in tumor of BALB mouse allografted with mouse EAC cells at 6 mg/kg, ip for 5 days competitive ELISA relative to control. Format: functional, Ehrlich. More on the design: scale not given: the % may be the effect or the level left. The conditions noted are these: route intraperitoneal. A digest of the protocol:
(§4)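 Mice bearing s.c. Ehrlich tumours (2×10^5 EAC cells, grown 2 wk) were given daily i.p. saline, 3 or 6 mg/kg for 5 days. Tumours were excised, washed in cold saline and blotted, and a 10% homogenate was made in phosphate buffered saline. Cyclin D1 was measured by competitive ELISA with samples in duplicate. Mean ± SEM, n = 6.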

The test system of assay [7] is Mus musculus. Nature of the assay: Decrease in cyclin D1 level in tumor of BALB mouse allografted with mouse EAC cells at 3 mg/kg, ip for 5 days competitive ELISA relative to control. The format is functional, Ehrlich. More on the design: scale not given: the % may be the effect or the level left. The conditions noted are these: route intraperitoneal. In short, it runs like this:
as §4

Assay [8] has as its system Ehrlich. Description: Antitumor activity against mouse EAC cells allografted in ip dosed BALB mouse assessed as tumor growth inhibition administered for 5 days. Format: functional, organism-based. A digest of the protocol:
(§5)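 Female BALB mice; Ehrlich ascites carcinoma cells, 2×10^5 cells/mouse in 0.2 ml saline, injected s.c. into the left hind leg and grown 2 wk. Daily i.p. saline (control), 3 or 6 mg/kg for 5 days. Caliper size V = 0.4×a(b)^2, taken just before the first dose and 24 h after the last. Mean ± SEM, n = 6; ANOVA with Tukey-Kramer.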

The test system of assay [9] is Mus musculus. Description: Increase in GSK-3beta level in tumor of BALB mouse allografted with mouse EAC cells at 3 mg/kg, ip for 5 days by competitive ELISA relative to control. Format: functional, Ehrlich. The conditions noted are these: route intraperitoneal. In short, it runs like this: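 Female BALB mice bearing subcutaneous EAC tumours (2×10^5 cells in left hind leg, grown 2 wk). Dosed i.p. daily for 5 days; controls received saline. Excised tumours washed in cold saline and homogenised at 10% in PBS. GSK-3β measured by competitive ELISA, samples in duplicate. Change versus untreated controls, mean ± SEM, n = 6.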

In the next assay the test system is PC-3. Description: Growth inhibition of human PC3 cells at 10 uM after 48 hrs by sulforhodamine B assay relative to control. Format: functional. The conditions noted are these: PC-3, 48 h, read-out: GI. In short, it runs like this:
as §2

For a further assay, the system named is ACHN. Description: Growth inhibition of human ACHN cells at 10 uM after 48 hrs by sulforhodamine B assay relative to control. The note with it: read-out: GI. The format is functional. A digest of the protocol: as §3
Another assay concerns NCI-H23. Description: Growth inhibition of human NCI-H23 cells at 10 uM after 48 hrs by sulforhodamine B assay relative to control. Format: functional. The conditions noted are these: NCI-H23, 48 h, read-out: GI. A digest of the protocol: as §2
Assay [10] is described as follows: Growth inhibition of human LOXIMVI cells at 10 uM after 48 hrs by sulforhodamine B assay relative to control. The note with it: LOX IMVI, read-out: GI. The format is functional. In short, it runs like this:
as §3

For a further assay, the system named is IGROV-1. Nature of the assay: Growth inhibition of human IGROV1 cells at 10 uM after 48 hrs by sulforhodamine B assay relative to control. The note with it: IGROV-1, 48 h, read-out: GI. Format: functional. In short, it runs like this: as §3
The subject of assay [11] is Ehrlich. Nature of the assay: Antitumor activity against mouse EAC cells allografted in BALB mouse assessed as tumor growth inhibition at 3 mg/kg, ip for 5 days relative to control. The format is functional. The conditions noted are these: 120 h, route intraperitoneal, read-out: TGI. A digest of the protocol: as §5
The test system of another assay is NCI-H522. Description: Growth inhibition of human NCI-H522 cells at 10 uM after 48 hrs by sulforhodamine B assay relative to control. The format is functional. The conditions noted are these: NCI-H522, 48 h, read-out: GI. In short, it runs like this:
as §2

A short description of assay [12]: Growth inhibition of human OVCAR3 cells at 10 uM after 48 hrs by sulforhodamine B assay relative to control. The format is functional. The conditions noted are these: OVCAR-3, 48 h, read-out: GI. A digest of the protocol: as §2
The next assay deals with CAKI-1. Nature of the assay: Growth inhibition of human CAKI-1 cells at 10 uM after 48 hrs by sulforhodamine B assay relative to control. Format: functional. The conditions noted are these: CAKI-1, 48 h, read-out: GI. A digest of the protocol:
as §3

For `COc1c(C(=O)/C=C/c2ccc(Cl)cc2)c(O)c(Br)c2occc12`, the GI50 in assay [1] stood at 2540 nM; in assay [2], 3120 nM.

For the molecule `C=CCc1c(O)c(C(=O)/C=C/c2ccccc2)c(OC)c2ccoc12`, the GI50 in the assay with SR [3] was determined as 2150 nM.

In the case of `COc1c(C(=O)/C=C/c2ccccc2)c(O)cc2occc12`, the inhibition of growth at 10 µM with SR [4] is 72%; in [5], 89%; with SNB-75, 86%; with MDA-MB-435, 68%; in the assay on RPMI-8226, 86%; in the assay with HCT-116, 68%. Further, in the assay on KM12, the inhibition of growth at 10 µM turned out to be 64%. In addition, the GI50 with SR [3] turned out to be 3270 nM.

In the case of `COc1ccccc1/C=C/C(=O)c1c(O)cc2occc2c1OC`, the inhibition of growth at 10 µM with SR [4] amounted to 62%; in assay [5], 66%; in the assay with NCI-H460, 61%; in the assay on MDA-MB-468, 84%; in the assay on MDA-MB-435, 74%; in the assay on RPMI-8226 it was 86%. In addition, the inhibition of growth at 10 µM in the assay on HCT-116 was found to be 66%; with KM12, 63%.

On to `COc1c2occc2c(OC)c2c(=O)c(CN3CCOCC3)c(/C=C/c3ccc(N(C)C)cc3)oc12`, for which the inhibition of growth at 10 µM is 64% in the assay with HL-60(TB); 88% in assay [5]; 70% in the assay on MDA-MB-468; 87% in the assay with PC-3; 89% in the assay on ACHN; 99% with SNB-75. Also, the inhibition of growth at 10 µM with NCI-H23 is 80%; in assay [10], 65%; with IGROV-1, 78%; in the assay with RPMI-8226, 80%; in the assay with HCT-116 it was 82%; with KM12, 73%. Further, the inhibition of growth at 10 µM in the assay with NCI-H522 is 84%; in assay [12], 88%. The Activity in the assay on Mus musculus [6] came out at 59.1%; with Mus musculus [7], 40.6%; in the assay on Mus musculus [9] it was 101.5%. In the assay with Ehrlich [8], the TGI result is “Dose-dependent effect”. Moreover, the GI50 was found to be 2870 nM in assay [1] and 1680 nM in assay [2]. Also, the inhibition in vivo at 3 mg/kg with Ehrlich [11] is 62.1%.

In turn, `C=CCc1c(O)c(C(=O)/C=C/c2ccc(Cl)cc2)c(OC)c2ccoc12` returned a GI50 with SR [3] of 2770 nM.

On to `COc1c2occc2c(OC)c2c(=O)c(CN3CCOCC3)c(/C=C/c3ccc(Cl)cc3)oc12`, for which the inhibition of growth at 10 µM in the assay with HL-60(TB) was 60%; in [5], 93%; in the assay with CAKI-1, 61%; in the assay on NCI-H460, 88%; in the assay with MDA-MB-468 it was 86%; in the assay on PC-3 it was 72%. Besides, the figures for the inhibition of growth at 10 µM (in the assay with ACHN; with RPMI-8226; in assay [12]) were 66%, 60% and 68%, respectively.

As for `C=CCc1c2c(c(OC)c3ccoc13)C(=O)/C(=C/c1ccccc1OC)O2`, the inhibition of growth at 10 µM with CAKI-1 is 62%; in the assay with NCI-H460, 69%; in the assay with SNB-75, 64%; in the assay with NCI-H23, 80%; in assay [10] it was 62%; in the assay on RPMI-8226, 71%. The inhibition of growth at 10 µM in the assay with HCT-116 was 79%. Besides, in the assay with SR [3], the GI50 was determined as 3160 nM.
